Experimental data from different studies.
Each line is one published result; the experiments were not run side by side.
RPS6KA6: Ribosomal protein S6 kinase alpha-6 (RPS6KA6, Homo sapiens, UniProt Q9UK32)
RPS6KA6 C-terminal kinase domain: Ribosomal protein S6 kinase alpha-6, C-terminal kinase domain (RPS6KA6, Homo sapiens, UniProt Q9UK32)
RPS6KA6 N-terminal kinase domain: Ribosomal protein S6 kinase alpha-6, N-terminal kinase domain (RPS6KA6, Homo sapiens, UniProt Q9UK32)

Cn1cc(-c2cc(F)cc(N3CCn4c(cc5c4CCCC5)C3=O)c2CO)cc(Nc2ccc(N3CCN(C4COC4)CC3)cn2)c1=O — inhibition (RPS6KA6; enzyme activity, inhibitor; 0.1 µM): 2%
Nc1ncc(-c2nc(N3CCOCC3)nc(N3CCOCC3)n2)c(C(F)F)n1 — remaining binding (RPS6KA6 C-terminal kinase domain; binding, competition with immobilised ligand; 10 µM): 94%
Cn1cncc1[C@](O)(COc1ccc(C#N)cc1-c1ccc(OC(F)(F)F)cc1)c1ccc(C#N)cc1 — remaining binding (RPS6KA6 N-terminal kinase domain; cell-free assay, competition with immobilised ligand; 1 µM): 91%
Cn1cc(-c2cccc(N3CCc4c(sc5c4CC(C)(C)C5)C3=O)c2CO)cc(Nc2ccncn2)c1=O — inhibition (RPS6KA6; enzyme activity, inhibitor; 1 µM): 9%
N#CC1(c2ccccn2)CCN(Cc2cc(C(=O)O)c(=O)n3ccccc23)CC1 — remaining binding (RPS6KA6 C-terminal kinase domain; cell-free assay, competition with immobilised ligand; 1 µM): 97%
CC(C)(C)c1cc(C=C(C#N)C#N)cc(Br)c1O — remaining activity (RPS6KA6; enzyme activity, inhibitor; 0.5 µM): 101%
COc1cc(Nc2ncc(F)c(Nc3ccc4c(n3)NC(=O)C(C)(C)O4)n2)cc(OC)c1OC — inhibition (RPS6KA6 N-terminal kinase domain; binding, competition with immobilised ligand; 10 µM): 70%
O=c1[nH]c2ccccc2n1C1CCN(Cc2ccc(-c3[nH]c4cc5ncnc5cc4nc3-c3ccccc3)cc2)CC1 — remaining signal (RPS6KA6; cell-free assay; 0.5 µM): 109%
Cc1nn(C)cc1-c1nc2c(N3CCN(Cc4ccc(Cl)cc4)CC3)c(Cl)cnc2[nH]1 — remaining binding (RPS6KA6 N-terminal kinase domain; binding, competition with immobilised ligand; 1 µM): 66%
